Source: ChEMBL document CHEMBL4229550, “An antimycobacterial pleuromutilin analogue effective against dormant bacilli” (Bioorg Med Chem, 2018)
Converted amounts (≈) assume the structure as drawn. The source made the active and inactive calls. The calls are words filed in the database; no cut-off is given here.

Experiments:
Clostridioides difficile = test: Bactericidal activity against Clostridium difficile ATCC 700057 incubated for 24 hrs […] by MABA; assay type: functional; conditions: ATCC 700057, 24 h
Bacillus subtilis [1] = test: Antibacterial activity against Bacillus subtilis ATCC 6051 incubated for 24 hrs under aerobic condition by MABA; assay type: functional; conditions: ATCC 6051, 24 h, read-out: MIC100
Summary of the method: (§1)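 Mid-log cultures at OD 0.5 were exposed to serial dilutions under aerobic conditions at 37 °C for 24 h. Resazurin was then added from a 0.08% stock for 1 h. MIC100 was the lowest concentration where the dye stayed blue (pink means growth). Absorbance was also read at 570 and 600 nm.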

Klebsiella pneumoniae [2] = test: Bactericidal activity against Klebsiella pneumoniae ATCC 12019 incubated for 24 hrs under aerobic condition by MABA; assay type: functional; conditions: ATCC 12019, 24 h
Acinetobacter baumannii [3] = test: Antibacterial activity against Acinetobacter baumannii ATCC 19606 incubated for 24 hrs under aerobic condition by MABA; assay type: functional; conditions: ATCC 19606 = CIP 70.34 = JCM 6841, 24 h, read-out: MIC100; summary of the method: as §1
Escherichia coli [4] = test: Bactericidal activity against Escherichia coli ATCC 10798 incubated for 24 hrs under aerobic condition by MABA; assay type: functional; conditions: ATCC 10798, 24 h
Staphylococcus aureus [5] = test: Bactericidal activity against Staphylococcus aureus BAA 1683 incubated for 24 hrs under aerobic condition by MABA; assay type: functional; conditions: BAA 1683, 24 h
Enterococcus faecalis [6] = test: Bactericidal activity against Enterococcus faecalis ATCC 19433 incubated for 24 hrs under aerobic condition by MABA; assay type: functional; conditions: ATCC 19433, 24 h
Staphylococcus aureus [7] = test: Antibacterial activity against Staphylococcus aureus BAA 1683 incubated for 24 hrs under aerobic condition by MABA; assay type: functional; conditions: BAA 1683, 24 h, read-out: MIC100; summary of the method: as §1
Streptococcus pneumoniae [8] = test: Bactericidal activity against Streptococcus pneumoniae ATCC 6301 incubated for 24 hrs under aerobic condition by MABA; assay type: functional; conditions: ATCC 6301, 24 h
Acinetobacter baumannii [9] = test: Bactericidal activity against Acinetobacter baumannii ATCC 19606 incubated for 24 hrs under aerobic condition by MABA; assay type: functional; conditions: ATCC 19606 = CIP 70.34 = JCM 6841, 24 h
Escherichia coli [10] = test: Inhibition of protein translation/transcription in Escherichia coli S30 cell extract at 0.1 ug/ml using circular DNA with pBESTluc after 60 mins by luciferase reporter gene assay; assay type: functional
Summary of the method: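 Coupled transcription/translation used E. coli S30 extract, amino acid mix and premix, with the pBESTluc template carrying firefly luciferase under the tac promoter. Compounds were added in DMSO and reactions were started with DNA. Incubation was 60 min at 37 °C, stopped on ice, and luciferase was read after adding assay substrate.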

Streptococcus salivarius [11] = test: Antibacterial activity against Streptococcus salivarius […] incubated for 24 hrs under aerobic condition by MABA; assay type: functional; conditions: read-out: MIC100
Summary of the method: (§2)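 Resazurin was then added from a 0.08% stock for 1 h. MIC100 was the lowest concentration where the dye stayed blue (pink means growth). Absorbance was also read at 570 and 600 nm.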

Klebsiella pneumoniae [12] = test: Antibacterial activity against Klebsiella pneumoniae ATCC 12019 incubated for 24 hrs under aerobic condition by MABA; assay type: functional; conditions: ATCC 12019, 24 h, read-out: MIC100; summary of the method: as §1
Escherichia coli [13] = test: Antibacterial activity against Escherichia coli ATCC 10798 incubated for 24 hrs under aerobic condition by MABA; assay type: functional; conditions: ATCC 10798, 24 h, read-out: MIC100; summary of the method: as §1
Enterococcus faecalis [14] = test: Bactericidal activity against Enterococcus faecalis ATCC 349 incubated for 24 hrs under aerobic condition by MABA; assay type: functional; conditions: ATCC 349, 24 h
Staphylococcus aureus [15] = test: Bactericidal activity against Staphylococcus aureus BAA 44 incubated for 24 hrs under aerobic condition by MABA; assay type: functional; conditions: BAA 44, 24 h
[16] = tested on: Mycobacterium tuberculosis; test: Bactericidal activity against replicating Mycobacterium tuberculosis H37Rv incubated for 15 days under aerobic condition by MABA; assay type: functional; conditions: 360 h
Summary of the method: (§3)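 Mtb H37Rv grown in 7H9/OADC at 37 °C with shaking to OD600 0.5. The 0.5-OD culture is exposed aerobically to serial dilutions for 15 days at 37 °C. Resazurin (0.02% stock) is then added for 4 h at 37 °C with shaking.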

Streptococcus pneumoniae [17] = test: Antibacterial activity against Streptococcus pneumoniae ATCC 6301 incubated for 24 hrs under aerobic condition by MABA; assay type: functional; conditions: ATCC 6301, 24 h, read-out: MIC100; summary of the method: as §1
Streptococcus salivarius [18] = test: Bactericidal activity against Streptococcus salivarius ATCC 6301 incubated for 24 hrs under aerobic condition by MABA; assay type: functional; conditions: ATCC 6301, 24 h
Bacillus subtilis [19] = test: Bactericidal activity against Bacillus subtilis ATCC 6051 incubated for 24 hrs under aerobic condition by MABA; assay type: functional; conditions: ATCC 6051, 24 h
[20] = tested on: Mycolicibacterium smegmatis; test: Antibacterial activity against Mycobacterium smegmatis ATCC 607 incubated for 48 hrs under aerobic condition by MABA; assay type: functional; conditions: ATCC 607, 48 h, read-out: MIC100
Summary of the method: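 Mid-log culture at OD 0.5 was incubated with serial dilutions aerobically at 37 °C for 48 h. Resazurin was then added from a 0.08% stock for 1 h. MIC100 was the lowest concentration that stayed blue; absorbance was also read at 570/600 nm.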

Enterococcus faecalis [21] = test: Antibacterial activity against Enterococcus faecalis ATCC 349 incubated for 24 hrs under aerobic condition by MABA; assay type: functional; conditions: ATCC 349, 24 h, read-out: MIC100; summary of the method: as §1
Staphylococcus aureus [22] = test: Antibacterial activity against Staphylococcus aureus ATCC 25923 incubated for 24 hrs under aerobic condition by MABA; assay type: functional; conditions: ATCC 25923, 24 h, read-out: MIC100; summary of the method: as §1
Enterococcus faecalis [23] = test: Antibacterial activity against Enterococcus faecalis ATCC 19433 incubated for 24 hrs under aerobic condition by MABA; assay type: functional; conditions: ATCC 19433, 24 h, read-out: MIC100; summary of the method: as §1
Staphylococcus aureus [24] = test: Antibacterial activity against Staphylococcus aureus incubated for 24 hrs under aerobic condition by MABA; assay type: functional; conditions: read-out: MIC100; summary of the method: as §2
Staphylococcus aureus [25] = test: Bactericidal activity against Staphylococcus aureus BAA 2094 incubated for 24 hrs under aerobic condition by MABA; assay type: functional; conditions: BAA 2094, 24 h
Staphylococcus aureus [26] = test: Antibacterial activity against Staphylococcus aureus BAA 2094 incubated for 24 hrs under aerobic condition by MABA; assay type: functional; conditions: BAA 2094, 24 h, read-out: MIC100; summary of the method: as §2
Vero = test: Cytotoxicity against African green monkey Vero cells assessed as reduction in cell viability after 72 hrs by MTT assay; assay type: cell-based; conditions: Chlorocebus sabaeus
Summary of the method: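 Vero cells were grown in complete EMEM with 10% FBS and exposed for 72 h to 0.78–200 µg/mL. The medium was then swapped for phenol-red-free EMEM and MTT was added. Formazan absorbance was read at 570 nm to give IC50.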

[27] = Selectivity index, ratio of IC50 for African green monkey Vero cells to MIC100 for replicating Mycobacterium tuberculosis H37Rv by MABA; assay type: toxicity; conditions: read-out: Selectivity Index
Summary of the method: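 Vero cells are cultured in EMEM with 10% FBS and exposed for 72 h to 0.78–200 µg/mL. Medium is switched to phenol-red-free EMEM, MTT is added, and formazan is read at 570 nm to give IC50. The selectivity index is Vero IC50 divided by the MABA MIC.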

Staphylococcus aureus [28] = test: Bactericidal activity against Staphylococcus aureus ATCC 25923 incubated for 24 hrs under aerobic condition by MABA; assay type: functional; conditions: ATCC 25923, 24 h
[29] = tested on: Mycobacterium tuberculosis; test: Antibacterial activity against replicating Mycobacterium tuberculosis H37Rv incubated for 15 days under aerobic condition by MABA; assay type: functional; conditions: 360 h, read-out: MIC100; summary of the method: as §3
Staphylococcus aureus [30] = test: Bactericidal activity against Staphylococcus aureus incubated for 24 hrs under aerobic condition by MABA; assay type: functional
Escherichia coli [31] = test: Inhibition of protein translation/transcription in Escherichia coli S30 cell extract using circular DNA with pBESTluc after 60 mins by luciferase reporter gene assay; assay type: functional; conditions: 1 h
Summary of the method: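 E. coli S30 circular-DNA coupled transcription/translation kit with the pBESTluc template (firefly luciferase under the tac promoter). S30 extract, amino acids and premix are combined with compound in DMSO, and the reaction is started with DNA. Incubation is 60 min at 37 °C, stopped on ice, then luciferase luminescence is read.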

[32] = tested on: Mycolicibacterium smegmatis; test: Bactericidal activity against Mycobacterium smegmatis ATCC 607 incubated for 48 hrs under aerobic condition by MABA; assay type: functional; conditions: ATCC 607, 48 h
Staphylococcus aureus [33] = test: Antibacterial activity against Staphylococcus aureus BAA 44 incubated for 24 hrs under aerobic condition by MABA; assay type: functional; conditions: BAA 44, 24 h, read-out: MIC100; summary of the method: as §1

CC(=O)NC[C@H]1CN(c2ccc(N3CCOCC3)c(F)c2)C(=O)O1 [LINEZOLID]
MBC (Clostridioides difficile): 3.13 µg/mL (≈ 9.28 µM)
MIC (Bacillus subtilis [1]): 3.13 µg/mL (≈ 9.28 µM)
MBC (Klebsiella pneumoniae [2]): > 25 µg/mL
MIC (Acinetobacter baumannii [3]): > 25 µg/mL
MBC (Escherichia coli [4]): > 25 µg/mL
MBC (Staphylococcus aureus [5]): 25 µg/mL (≈ 74.1 µM)
MBC (Enterococcus faecalis [6]): 25 µg/mL (≈ 74.1 µM)
MIC (Staphylococcus aureus [7]): 12.5 µg/mL (≈ 37.1 µM)
MBC (Streptococcus pneumoniae [8]): > 25 µg/mL
MBC (Acinetobacter baumannii [9]): > 25 µg/mL
inhibition (Escherichia coli [10]): Active
MIC (Streptococcus salivarius [11]): 3.13 µg/mL (≈ 9.28 µM)
MIC (Klebsiella pneumoniae [12]): 25 µg/mL (≈ 74.1 µM)
MIC (Escherichia coli [13]): 25 µg/mL (≈ 74.1 µM)
MBC (Enterococcus faecalis [14]): > 25 µg/mL
MBC (Staphylococcus aureus [15]): > 25 µg/mL
MBC [16]: 1.61 µg/mL (≈ 4.77 µM)
MIC (Streptococcus pneumoniae [17]): 25 µg/mL (≈ 74.1 µM)
MBC (Streptococcus salivarius [18]): > 25 µg/mL
MBC (Bacillus subtilis [19]): 6.25 µg/mL (≈ 18.5 µM)
MIC [20]: 0.2 µg/mL (≈ 0.593 µM)
MIC (Enterococcus faecalis [21]): > 25 µg/mL
MIC (Staphylococcus aureus [22]): > 25 µg/mL
MIC (Enterococcus faecalis [23]): 12.5 µg/mL (≈ 37.1 µM)
MIC (Staphylococcus aureus [24]): 0.78 µg/mL (≈ 2.31 µM)
MBC (Staphylococcus aureus [25]): > 25 µg/mL
MIC (Staphylococcus aureus [26]): > 25 µg/mL
IC50 (Vero): > 200 µg/mL
selectivity ratio [27]: > 333
MBC (Staphylococcus aureus [28]): > 25 µg/mL
MIC [29]: 0.6 µg/mL (≈ 1.78 µM)
MBC (Staphylococcus aureus [30]): 1.56 µg/mL (≈ 4.62 µM)
IC50 (Escherichia coli [31]): 0.05 µg/mL (≈ 0.148 µM)
MBC [32]: 0.8 µg/mL (≈ 2.37 µM)
MIC (Staphylococcus aureus [33]): > 25 µg/mL
